# In PMC12799515 (Journal of Orthopaedic Translation, 2025):
# How the values were obtained:
# inTPCs [1] = assay: ALP and ARS staining of inTPCs; type: cell-based, C57BL/6 J mice; settings: 1 μM CCCP or 5 μM CsA, vs vehicle; for ARS staining: four stimulation cycles; for ALP staining: three stimulation cycles
# In short: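 Mouse tendon cells were digested with collagenase, grown in low-glucose DMEM/15% FBS and used at passage 3–4. Each cycle was 2 days of ODM (high-glucose DMEM, 10−8 M dexamethasone, 50 μg/mL vitamin C, 10 mM β-glycerol phosphate, 10% FBS) with test compound or solvent, then 2 days of plain ODM. ALP: 3 cycles, 4% PFA 30 min, BCIP/NBT stain. ARS: 4 cycles, kit fixative 20 min. Positive ratio quantified by image analysis.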
# [2] = test system: osteogenic-related genes Ocn, Runx2, Alpl in inTPCs; assay: qRT–PCR of osteogenic-related genes in inTPCs; type: cell-based, C57BL/6 J mice; settings: 1 μM CCCP or 5 μM CsA, three stimulation cycles in ODM, vs vehicle
# In short: (§1)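 Mouse tendon cells (passage 3–4) received three 4-day cycles: 2 days of ODM containing test compound or equal-volume solvent, then 2 days of plain ODM. Transcripts were measured by SYBR Green qRT–PCR, normalised to Gapdh, with relative expression calculated by the 2−ΔΔCt method.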
# [3] = test system: mitophagy-related genes Pink1, Prkn, LC3b, p62 in inTPCs; assay: qRT–PCR of mitophagy-related genes in inTPCs; type: cell-based, C57BL/6 J mice; settings: 1 μM CCCP or 5 μM CsA, three stimulation cycles in ODM, vs vehicle
# In short: as §1
# [4] = test system: PINK1, Parkin, LC3BⅡ, p62 in inTPCs; assay: Western blotting of mitophagy-related proteins in inTPCs; type: cell-based, C57BL/6 J mice
# In short: (§2)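 Mouse tendon cells were treated in one of two ways: three 4-day cycles (2 days ODM with test compound or solvent, then 2 days plain ODM), or 2 days of osteogenic induction with 100 nM Slc25a4 siRNA (RNAiMAX) ±1 μM test compound added on day 2. Proteins were extracted in RIPA with protease/phosphatase inhibitors, heated to 100 °C for 10 min, separated by SDS-PAGE, transferred to PVDF, blocked with 5% milk and detected by ECL. Bands were quantified by densitometry.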
# ANT1 in inTPCs = assay: ANT1/Slc25a4 expression in inTPCs; type: cell-based, C57BL/6 J mice; settings: two days osteogenic induction, 1 μM CCCP
# In short: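 Mouse tendon cells under 2 days of osteogenic induction were transfected with 100 nM Slc25a4 siRNA or control siRNA (RNAiMAX) for 2 days, with 1 μM test compound added on day 2. ANT1 protein was measured by western blot (RIPA lysis with protease/phosphatase inhibitors, 100 °C 10 min, SDS-PAGE, PVDF, 5% milk block, ECL, band densitometry). Slc25a4 mRNA was measured by SYBR qRT–PCR against Gapdh (2−ΔΔCt).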
# inTPCs [5] = assay: Cell viability; type: cell-based, C57BL/6 J mice; settings: 1 μM CCCP or 5 μM CsA, 48 h
# In short: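 Mouse tendon cells (passage 3–4) were seeded in 96-well plates and exposed to test compound at varying concentrations (0, 0.1, 0.5, 1, 5, 10 μM for the inhibitor) for 48 h. They were then incubated with 10% CCK-8 at 37 °C for 1 h, and absorbance was read at 450 nm to calculate viability.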
# [6] = test system: OCN, RUNX2, ALP in inTPCs; assay: Western blotting of osteogenic-related proteins in inTPCs; type: cell-based, C57BL/6 J mice; settings: for protein expression of OCN, RUNX2, ALP: 1 μM CCCP or 5 μM CsA, three stimulation cycles in ODM, vs vehicle
# In short: as §2
# inTPCs [7] = assay: Apoptosis; type: cell-based, C57BL/6 J mice; settings: 1 μM CCCP or 5 μM CsA
# [8] = no reference given; cited from earlier work
# mitophagy = settings: cited from earlier work
# [9] = 1 μM CCCP or 5 μM CsA, three stimulation cycles in ODM, vs vehicle
# [10] = two days osteogenic induction, 100 nM si-Slc25a4 two days, or 1 μM CCCP
Compound,ARS staining (inTPCs [1]),ALP staining (inTPCs [1]),"gene expression of Ocn, Runx2, Alpl [2]","gene expression of Pink1, Prkn, LC3b [3]",p62 gene expression [3],"p62 protein expression [4, 9]","protein expression of PINK1, Parkin, LC3BⅡ [4, 9]","protein expression of OCN, RUNX2, ALP [6]",toxicity of ANT1 inhibitors [8],also measured
"N#CC(C#N)=NNc1cccc(Cl)c1 [CCCP, carbonyl cyanide 3-chlorophenylhydrazone]",increased,increased,increased,increased,suppressed,p62 suppression,upregulated,upregulated,,"p62 protein expression [4, 10]: suppressed; protein expression of PINK1, Parkin, LC3BⅡ [4, 10]: promoted; ANT1 protein expression (ANT1 in inTPCs): did not affect ANT1 expression; cell viability (poisoning) (inTPCs [5]): did not cause poisoning; protein expression of RUNX2, ALP [6, 10]: promoted; apoptosis (inTPCs [7]): did not cause poisoning (Fig. 3A and B) or apoptosis"
"CO[C@H](C/C=C\C=C\CC/C=C/C[C@H](C)/C=C/C(=C\C(=O)O)CC(=O)O)/C(C)=C\C=C(/C)C(=O)O [BKA, bongkrekic acid]",,,,,,,,,toxic agents unsuitable for clinical use,
cyclosporin A [CsA],reduced,reduced,suppressed,suppressed,promoted,p62 accumulation,downregulated,downregulated,,
"OC1c2cc3ccc4cccc5ccc(c2C2OC2C1O)c3c45 (stereo not shown) [benzo(a)pyrene-7,8-dihydrodiol-9, 10-epoxide]",,,,,,,,,,mitophagy (mitophagy): suppressed
"C=C1[C@@H]2CC[C@H]3[C@]4(C)C[C@H](O[C@@H]5O[C@H](CO)[C@@H](OS(=O)(=O)O)[C@H](OS(=O)(=O)O)[C@H]5OC(=O)CC(C)C)CC(C(=O)O)(C(=O)O)[C@H]4CC[C@]3(C2)[C@H]1O [CATR, carboxyatractyloside]",,,,,,,,,toxic agents unsuitable for clinical use,
